Shown is part of a subset that was picked to be rich in hits.
iPSC survival up – hiPSC single-cell survival enhancement. ATPlite luminescence; 100% = ROCK inhibitor wells, 0% = DMSO. survival enhancement, % at 20 µM. 360,000 compounds, 0.044% hits; in the data active = survival enhancement above about 18%;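 also: cells exposed to compounds for 16 hours before the ATP read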
CHOP inh – inhibitors of CHOP induction in ER stress response; 220,000 compounds, 3.8% hits; inhibition, % at 10 µM; CHO-K1 CHOP-promoter luciferase, tunicamycin-induced, 15-18 h;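 active = compounds that reduced the stress-induced luciferase reporter signal by more than about 70% of percent inhibition, limit read from the data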;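 also: 0% = tunicamycin plus vehicle and 100% = wells without tunicamycin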
UPR XBP1 act – activators of adaptive arm of unfolded protein response (XBP1). 330,000 compounds, 0.33% hits. CHO-XBP1 luciferase reporter, IRE1-XBP1 UPR activation, luminescence; percent of tunicamycin response, DMSO as zero. activation, % at 20 µM;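 active = versus positive control, 20 µM dose yields 30% or more activation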;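 also: 100% = tunicamycin at 10 µg/mL and 0% = DMSO only wells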
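Material: CHO-XBP1 cells stably carrying IRE1-XBP1-driven luciferase reporter | Medium: F12 with 10% serum | Compound dosing: 20 µM single concentration, DMSO 1% | Incubation: Overnight seeding at 37 °C, 6 h compound treatment at 37 °C | Detection: Steady-Glo luminescence read | Read-out basis: % activation of reporter signal versus tunicamycin and DMSO controls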
CHOP UPR activ – apoptotic UPR (CHOP) activation; activation, % at 10 µM; 330,000 compounds, 0.34% hits; CHO-CHOP luciferase reporter, luminescence; percent of tunicamycin response over DMSO baseline;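 active = at 10 µM dose, activation of 40% or more, normalized to positive control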;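 also: 100% = tunicamycin at 10 µg/mL and 0% = DMSO alone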
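assay system = CHO CHOP reporter cells | amount = 500 CHO-CHOP cells per well | buffer or medium = F12 with 10% FBS | incubation = 16-18 h cell attachment, then 6 h compound exposure, 37 °C | detection = luminescence read with Steady-Glo | read-out = percent activation relative to tunicamycin control | controls = tunicamycin high control, DMSO low control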
Cardio protect – modulators protecting cardiomyocytes from myocardial damage. protection from H2O2 cell death, % at 20 µM. AID 588492. 360,000 compounds, 0.63% hits. H9c2 cardiomyocytes, H2O2 injury protection, ATPLite, 2 h;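 active = compounds giving at least 50% protection of heart cells from peroxide-induced death in the single-dose screen, raw or plate-pattern-corrected value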;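 also: 0% = DMSO wells with peroxide and 100% = DMSO wells without peroxide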
The depositor's hits bear a star.

What do the screens show for `CC(=O)NC1c2ccccc2C(=O)N1Cc1ccccc1` (stereo not given)?
iPSC survival up: 0; UPR XBP1 act: -1; CHOP UPR activ: 0; Cardio protect: -5

Results for Cc1ccc(NC(=O)COC(=O)Cc2c[nH]c3ccccc23)cc1 ?
iPSC survival up: 8; Cardio protect: -3

How did O=S(=O)(NC12CC3CC(CC(C3)C1)C2)c1ccc(F)cc1 do in these assays?
iPSC survival up: 2; CHOP inh: 72*; UPR XBP1 act: 0; CHOP UPR activ: -2; Cardio protect: -8

What do the screens show for `CC1CCC(NC(=O)c2ccc(CNc3c(NC4CCCCC4)c(=O)c3=O)cc2)CC1` (stereo not given)?
iPSC survival up: 0; CHOP inh: -2; UPR XBP1 act: -2; CHOP UPR activ: -1; Cardio protect: -8

How did COc1ccc(CCNc2cc(N3CCN(C(=O)c4ccc(C)cc4)CC3)ccc2[N+](=O)[O-])cc1OC do in these assays?
CHOP inh: 79*; UPR XBP1 act: 5; CHOP UPR activ: 1

How did CC(=O)c1cc2c(cc1C)CCCC2(C)C do in these assays?
iPSC survival up: 0; Cardio protect: 4

Results for CCc1ccc(NC(=O)CSc2ccc(-c3ccccn3)nn2)cc1 ?
iPSC survival up: 0; UPR XBP1 act: -1; CHOP UPR activ: 1; Cardio protect: 50*

Results for O=C(NCCO)OC1CC2CC1[C@H]1CCCCN1C2=O (stereo not given in full) ?
iPSC survival up: 0

How did Nc1nc(/C=C/c2ccc(F)cc2)nc(-c2ccccc2O)n1 do in these assays?
iPSC survival up: -1; CHOP inh: 80*; UPR XBP1 act: 0; CHOP UPR activ: 2; Cardio protect: -1

What do the screens show for `CCOc1ccc(-n2c(C)c(C(C)=O)c3cc(OC(C)=O)ccc32)cc1`?
iPSC survival up: 1; UPR XBP1 act: -3; CHOP UPR activ: 1; Cardio protect: 50*

Results for O=C(c1ccco1)N1CCN(Cc2nc3ccc([N+](=O)[O-])cc3c(=O)n2-c2ccccc2F)CC1 ?
iPSC survival up: 2; CHOP inh: 7; UPR XBP1 act: 2; CHOP UPR activ: 1; Cardio protect: 54*

What do the screens show for `O=c1[nH]nc(-c2ccc(NCCO)c([N+](=O)[O-])c2)c2ccccc12`?
iPSC survival up: 0; UPR XBP1 act: 4; CHOP UPR activ: -1; Cardio protect: 68*

Results for O=C(Nc1ccc(O)cc1)c1cc2n(n1)C(C(F)(F)F)CC(c1ccco1)N2 (stereo not given) ?
iPSC survival up: -3; CHOP inh: 7; UPR XBP1 act: 4; CHOP UPR activ: -1; Cardio protect: 6

What do the screens show for `COc1ccccc1C(CNC(=O)c1ccc(NS(=O)(=O)c2ccc3c(c2)OCCO3)cc1)N(C)C` (stereo not given)?
iPSC survival up: 0; UPR XBP1 act: -1; CHOP UPR activ: -1; Cardio protect: 1

How did COc1ccc(NC(=O)c2cc(S(=O)(=O)NCC3COc4ccccc4O3)ccc2F)cc1 (stereo not given) do in these assays?
iPSC survival up: 0; CHOP inh: 45; UPR XBP1 act: -5; CHOP UPR activ: 1; Cardio protect: -7

How did Cc1ccc(CSC(Nc2ccc(F)cc2)=C(C#N)C#N)cc1 do in these assays?
iPSC survival up: 0; CHOP inh: 76*; UPR XBP1 act: -1; CHOP UPR activ: 4; Cardio protect: -15

How did O=c1oc(-c2ccco2)nc2c1cnn2-c1ccccc1 do in these assays?
iPSC survival up: -2; CHOP inh: 14; UPR XBP1 act: -2; CHOP UPR activ: -2; Cardio protect: 51*

What do the screens show for `CCOc1ccccc1OCC(=O)NC1CCSc2ccccc21` (stereo not given)?
iPSC survival up: 2; Cardio protect: -1

Results for Cc1ccc(S(=O)(=O)N=N/C=C2\C=CC=CN2O)cc1 ?
iPSC survival up: -2; Cardio protect: 4

Results for O=C(OCC(=O)N1CCOCC1)c1cncc(Br)c1 ?
iPSC survival up: -1; Cardio protect: 3

Results for CCCCCCCCSC1=CC(=O)C(OC)=C(OC)C1=O ?
iPSC survival up: -3; Cardio protect: -27

What do the screens show for `CN(CC1CCCO1)S(=O)(=O)c1ccc(C(=O)Nc2nc(-c3ccccn3)cs2)cc1` (stereo not given)?
iPSC survival up: -3; UPR XBP1 act: 1; CHOP UPR activ: 1; Cardio protect: 90*

What do the screens show for `COc1ccnc(Oc2ccc(F)cc2)c1C(=O)N/C=N/OCc1ccc(Cl)cc1Cl`?
iPSC survival up: -3; CHOP inh: 4; UPR XBP1 act: -2; CHOP UPR activ: -1; Cardio protect: 51*

How did Cn1c(=O)c2c(nc(NCC3CCCC(CN)C3)n2Cc2ccc(Cl)cc2Cl)n(C)c1=O (stereo not given) do in these assays?
iPSC survival up: -1; UPR XBP1 act: -4; CHOP UPR activ: -1; Cardio protect: 7

What do the screens show for `CCOC(=O)c1cccc(NC(=O)CSc2nc3ccccc3c(=O)n2CCOC)c1`?
iPSC survival up: -3; CHOP inh: -3; UPR XBP1 act: 4; CHOP UPR activ: -1; Cardio protect: 69*

Results for COc1cccc(/C=N/N2CCN(c3ccccc3OC)CC2)c1 ?
iPSC survival up: 1; CHOP inh: 76*; UPR XBP1 act: 3; CHOP UPR activ: 1; Cardio protect: -6

How did CCN(CC)S(=O)(=O)c1cc(NC(=O)CCn2[nH]c(=O)ccc2=O)ccc1C do in these assays?
iPSC survival up: 0; UPR XBP1 act: 0; CHOP UPR activ: 0; Cardio protect: 5

What do the screens show for `Cc1ccc(C)c(N2CCN(C(=O)C3CCN(c4nc(C)cc(C)n4)CC3)CC2)c1`?
iPSC survival up: 2; CHOP inh: 88*; UPR XBP1 act: -3; CHOP UPR activ: 0; Cardio protect: 1

What do the screens show for `Cc1ccc2c(COC(=O)c3n[nH]c4ccccc34)cc(=O)oc2c1`?
iPSC survival up: -1; CHOP inh: 50; UPR XBP1 act: 5; CHOP UPR activ: 3; Cardio protect: -2

Results for Cc1ccc2nc(-c3ccc(NC(=O)CN4C(=O)NC(C)(c5ccc(OC(F)F)cc5)C4=O)cc3)sc2c1 (stereo not given) ?
iPSC survival up: 2; CHOP inh: 76*; UPR XBP1 act: 11; CHOP UPR activ: 5; Cardio protect: -11

How did Cc1ccc(C)c(N2CCN(C(=O)CCS(=O)(=O)c3ccc4c(c3)oc(=O)n4C)CC2)c1 do in these assays?
iPSC survival up: 1; UPR XBP1 act: -9; CHOP UPR activ: 1; Cardio protect: -3

Results for Oc1ccc(CN2CCCc3ccccc32)c2cccnc12 ?
iPSC survival up: -4; CHOP inh: 9; UPR XBP1 act: 4; CHOP UPR activ: 5; Cardio protect: 56*
